Columns and labels:
T47D = experiment: Growth inhibition of human T47D cells after 48 hrs by sulforhodamine B assay; format: functional
Method in brief: (§1)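 NCI in vitro panel screen. Compounds tested at five 10-fold dilutions, 10^-4 to 10^-8 M. Cells in 96-well plates were exposed for the last 48 h of a 72 h incubation. Viability/growth was read by sulforhodamine B protein assay. GI50 is the concentration giving 50% growth inhibition. Values beyond the tested range are reported as greater or less than the maximum or minimum concentration.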

NCI-H460 = experiment: Growth inhibition of human NCI-H460 cells after 48 hrs by sulforhodamine B assay; format: functional; conditions: NCI-H460, 48 h
Method in brief: (§2)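 NCI screen panel. Five 10-fold concentrations from 10^-4 to 10^-8 M. Exposure for the last 48 h of a 72 h incubation. Growth estimated by sulforhodamine B protein assay. GI50 is the concentration giving 50% growth inhibition. Where that level was not reached or was exceeded, the value is given as above or below the highest or lowest concentration tested.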

SN12C = experiment: Growth inhibition of human SN12C cells after 48 hrs by sulforhodamine B assay; format: functional; method in brief: as §1
SNB-19 = experiment: Growth inhibition of human SNB19 cells after 48 hrs by sulforhodamine B assay; format: functional; conditions: SNB-19, 48 h; method in brief: as §1
[1] = Growth inhibition of human […] cells after 48 hrs by sulforhodamine B assay; format: functional; method in brief: as §2
EKVX = experiment: Growth inhibition of human EKVX cells after 48 hrs by sulforhodamine B assay; format: functional; method in brief: as §2
UO-31 = experiment: Growth inhibition of human UO31 cells after 48 hrs by sulforhodamine B assay; format: functional; conditions: UO-31, 48 h; method in brief: as §1
BT-549 = experiment: Growth inhibition of human BT549 cells after 48 hrs by sulforhodamine B assay; format: functional; conditions: BT-549, 48 h; method in brief: as §2
OVCAR-8 = experiment: Growth inhibition of human OVCAR8 cells after 48 hrs by sulforhodamine B assay; format: functional; conditions: OVCAR-8, 48 h; method in brief: as §2
SW-620 = experiment: Growth inhibition of human SW620 cells after 48 hrs by sulforhodamine B assay; format: functional; conditions: SW-620, 48 h; method in brief: as §1
IGROV-1 = experiment: Growth inhibition of human IGROV1 cells after 48 hrs by sulforhodamine B assay; format: functional; conditions: IGROV-1, 48 h; method in brief: as §2
U-251 = experiment: Growth inhibition of human U251 cells after 48 hrs by sulforhodamine B assay; format: functional; conditions: U-251, 48 h; method in brief: as §1
KM12 = experiment: Growth inhibition of human KM12 cells after 48 hrs by sulforhodamine B assay; format: functional; conditions: KM12, 48 h; method in brief: as §2
UACC-62 = experiment: Growth inhibition of human UACC62 cells after 48 hrs by sulforhodamine B assay; format: functional; conditions: UACC-62, 48 h; method in brief: as §1
CAKI-1 = experiment: Growth inhibition of human Caki1 cells after 48 hrs by sulforhodamine B assay; format: functional; conditions: CAKI-1, 48 h; method in brief: as §2
SK-MEL-2 = experiment: Growth inhibition of human SK-MEL-2 cells after 48 hrs by sulforhodamine B assay; format: functional; conditions: SK-MEL-2, 48 h; method in brief: as §2
HT-29 = experiment: Growth inhibition of human HT-29 cells after 48 hrs by sulforhodamine B assay; format: functional; conditions: HT-29, 48 h; method in brief: as §2
NCI-H322M = experiment: Growth inhibition of human NCI-H322M cells after 48 hrs by sulforhodamine B assay; format: functional; method in brief: as §2
SK-OV-3 = experiment: Growth inhibition of human SKOV3 cells after 48 hrs by sulforhodamine B assay; format: functional; conditions: SK-OV-3, 48 h; method in brief: as §2
Malme-3M = experiment: Growth inhibition of human MALME-3M cells after 48 hrs by sulforhodamine B assay; format: functional; method in brief: as §2
MDA-MB-231 = experiment: Growth inhibition of human MDA-MB-231 cells after 48 hrs by sulforhodamine B assay; format: functional; conditions: MDA-MB-231, 48 h; method in brief: as §2
SK-MEL-5 = experiment: Growth inhibition of human SK-MEL-5 cells after 48 hrs by sulforhodamine B assay; format: functional; conditions: SK-MEL-5, 48 h; method in brief: as §2
HCT-15 = experiment: Growth inhibition of human HCT15 cells after 48 hrs by sulforhodamine B assay; format: functional; conditions: HCT-15, 48 h; method in brief: as §2
K562 = experiment: Growth inhibition of human K562 cells after 48 hrs by sulforhodamine B assay; format: functional; conditions: K562, 48 h; method in brief: as §2
RXF 393 = experiment: Growth inhibition of human RXF393 cells after 48 hrs by sulforhodamine B assay; format: functional; conditions: RXF 393, 48 h; method in brief: as §2
A549 = experiment: Growth inhibition of human A549 cells after 48 hrs by sulforhodamine B assay; format: functional; conditions: A549, 48 h; method in brief: as §2
SF-295 = experiment: Growth inhibition of human SF295 cells after 48 hrs by sulforhodamine B assay; format: functional; conditions: SF-295, 48 h; method in brief: as §2
SF-268 = experiment: Growth inhibition of human SF268 cells after 48 hrs by sulforhodamine B assay; format: functional; conditions: SF-268, 48 h; method in brief: as §2
ACHN = experiment: Growth inhibition of human ACHN cells after 48 hrs by sulforhodamine B assay; format: functional; method in brief: as §2
MT4 = experiment: Antiproliferative activity against human MT4 cells assessed as reduction of growth by MTT assay; format: functional, cell-based
Method in brief: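 MT-4 lymphoblastoid T cells (ATCC) in RPMI 1640 with 10% FCS, penicillin/streptomycin, checked for mycoplasma. 1 × 10⁴ mock-infected cells per well with serial dilutions from a 100 mM DMSO stock. Incubated 4 days at 37 °C, viable cells counted by MTT. IC50 versus untreated controls by linear regression. Mean of three separate experiments.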

786-0 = experiment: Growth inhibition of human 786-0 cells after 48 hrs by sulforhodamine B assay; format: functional; conditions: 786-0, 48 h; method in brief: as §2
MDA-MB-435 = experiment: Growth inhibition of human MDA-MB-435 cells after 48 hrs by sulforhodamine B assay; format: functional; conditions: MDA-MB-435, 48 h; method in brief: as §2
UACC-257 = experiment: Growth inhibition of human UACC257 cells after 48 hrs by sulforhodamine B assay; format: functional; conditions: UACC-257, 48 h; method in brief: as §1
M14 = experiment: Growth inhibition of human M14 cells after 48 hrs by sulforhodamine B assay; format: functional; conditions: M14, 48 h; method in brief: as §2
COLO 205 = experiment: Growth inhibition of human COLO205 cells after 48 hrs by sulforhodamine B assay; format: functional; conditions: COLO 205, 48 h; method in brief: as §2
TK-10 = experiment: Growth inhibition of human TK10 cells after 48 hrs by sulforhodamine B assay; format: functional; conditions: TK-10, 48 h; method in brief: as §1
HOP-92 = experiment: Growth inhibition of human HOP92 cells after 48 hrs by sulforhodamine B assay; format: functional; conditions: HOP-92, 48 h; method in brief: as §2
OVCAR-3 = experiment: Growth inhibition of human OVCAR-3 cells after 48 hrs by sulforhodamine B assay; format: functional; conditions: OVCAR-3, 48 h; method in brief: as §2
HCT-116 = experiment: Growth inhibition of human HCT116 cells after 48 hrs by sulforhodamine B assay; format: functional; conditions: HCT-116, 48 h; method in brief: as §2
HOP-62 = experiment: Growth inhibition of human HOP62 cells after 48 hrs by sulforhodamine B assay; format: functional; conditions: HOP-62, 48 h; method in brief: as §2
MOLT-4 = experiment: Growth inhibition of human MOLT4 cells after 48 hrs by sulforhodamine B assay; format: functional; conditions: MOLT-4, 48 h; method in brief: as §2
NCI/ADR-RES = experiment: Growth inhibition of human NCI/ADR-RES cells after 48 hrs by sulforhodamine B assay; format: functional; method in brief: as §2
PC-3 = experiment: Growth inhibition of human PC3 cells after 48 hrs by sulforhodamine B assay; format: functional; conditions: PC-3, 48 h; method in brief: as §2
HL-60(TB) = experiment: Growth inhibition of human HL-60(TB) cells after 48 hrs by sulforhodamine B assay; format: functional; conditions: HL-60, 48 h
Method in brief: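 NCI 60-cell-line screen protocol: cells exposed to compound at five 10-fold dilutions from 10^-4 to 10^-8 M for the last 48 h of a 72 h incubation. Sulforhodamine B protein assay estimated viability/growth. GI50 (50% growth inhibition) derived; where not reached or exceeded, reported as greater or less than the highest or lowest concentration tested.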

LOX IMVI = experiment: Growth inhibition of human LOXIMVI cells after 48 hrs by sulforhodamine B assay; format: functional; method in brief: as §2
OVCAR-4 = experiment: Growth inhibition of human OVCAR4 cells after 48 hrs by sulforhodamine B assay; format: functional; conditions: OVCAR-4, 48 h; method in brief: as §2
SNB-75 = experiment: Growth inhibition of human SNB75 cells after 48 hrs by sulforhodamine B assay; format: functional; conditions: SNB-75, 48 h; method in brief: as §1
NCI-H23 = experiment: Growth inhibition of human NCI-H23 cells after 48 hrs by sulforhodamine B assay; format: functional; conditions: NCI-H23, 48 h; method in brief: as §2
SK-MEL-28 = experiment: Growth inhibition of human SK-MEL-28 cells after 48 hrs by sulforhodamine B assay; format: functional; conditions: SK-MEL-28, 48 h; method in brief: as §2

COC(=O)/C(=C\N1CCN(C(=O)c2ccco2)C1=S)C(C)=O
GI50 (T47D): 6 µM | GI50 (NCI-H460): 2.3 µM | GI50 (SN12C): 5.9 µM | GI50 (SNB-19): 41.7 µM | GI50 [1]: 5.5 µM | GI50 (EKVX): 2.6 µM | GI50 (UO-31): 13.5 µM | GI50 (BT-549): 3.5 µM | GI50 (OVCAR-8): 27.8 µM | GI50 (SW-620): 3.9 µM | GI50 (IGROV-1): 10.4 µM | GI50 (U-251): 5.5 µM | GI50 (KM12): 3 µM | GI50 (UACC-62): 11.5 µM | GI50 (CAKI-1): 2.8 µM | GI50 (SK-MEL-2): 15.2 µM | GI50 (HT-29): 15.8 µM | GI50 (NCI-H322M): 12.4 µM | GI50 (SK-OV-3): 31.3 µM | GI50 (Malme-3M): 5.6 µM | GI50 (MDA-MB-231): 9 µM | GI50 (SK-MEL-5): 5.3 µM | GI50 (HCT-15): 2.2 µM | GI50 (K562): 10.2 µM | GI50 (RXF 393): 4.4 µM | GI50 (A549): 19.3 µM | GI50 (SF-295): 18.6 µM | GI50 (SF-268): 5.8 µM | GI50 (ACHN): 4.1 µM | IC50 (MT4): 7 µM | GI50 (786-0): 11.2 µM | GI50 (MDA-MB-435): 4.5 µM | GI50 (UACC-257): 17.2 µM | GI50 (M14): 10.7 µM | GI50 (COLO 205): 12.6 µM | GI50 (TK-10): 3.5 µM | GI50 (HOP-92): 20.8 µM | GI50 (OVCAR-3): 2.7 µM | GI50 (HCT-116): 7.4 µM | GI50 (HOP-62): 20.6 µM | GI50 (MOLT-4): 20.8 µM | GI50 (NCI/ADR-RES): 22.2 µM | GI50 (PC-3): 18.1 µM | GI50 (HL-60(TB)): 7.5 µM | GI50 (LOX IMVI): 1.6 µM | GI50 (OVCAR-4): 17.4 µM | GI50 (SNB-75): 21 µM | GI50 (NCI-H23): 12.2 µM | GI50 (SK-MEL-28): 9.1 µM

Source: ChEMBL document CHEMBL1138555, “N-acylated and N,N'-diacylated imidazolidine-2-thione derivatives and N,N'-diacylated tetrahydropyrimidine-2(1H)-thione analogues: synthesis and antiproliferative activity” (Eur J Med Chem, 2009)
